Reference: ChEMBL document CHEMBL1932986, “Synthesis and in vitro antimycobacterial activity of compounds derived from (R)- and (S)-2-amino-1-butanol - The crucial role of the configuration” (Eur J Med Chem, 2012)

Tests used:
Assay type in all cases: functional
Priestia megaterium [1] = assay: Antibacterial activity against Bacillus megaterium NRRL 1353895 at 1 mg/ml after 24 hrs by agar diffusion test; conditions: NRRL 1353895, 24 h, read-out: DIZ
How it was run: (§1)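 Agar diffusion: wells in agar filled with […] DMSO solution of compound at various concentrations; diameter of clear zone around application point measured. Bacteria grown 24 h at 37 °C on nutrient agar. Compounds first screened at 50 mg/ml; those active then tested at lower concentrations. Bracketed value = lowest concentration (mg/ml) giving zone >11 mm, reported only if activity retained at ≤1.25 mg/ml.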

Bacillus mycoides [2] = assay: Antibacterial activity against Bacillus mycoides DSMZ 274 at 25 mg/ml after 24 hrs by agar diffusion test; conditions: DSMZ 274, 24 h, read-out: DIZ; how it was run: as §1
Priestia megaterium [3] = assay: Antibacterial activity against Bacillus megaterium NRRL 1353895 at 5 mg/ml after 24 hrs by agar diffusion test; conditions: NRRL 1353895, 24 h, read-out: DIZ; how it was run: as §1
Bacillus subtilis [4] = assay: Antibacterial activity against Bacillus subtilis ATCC 6633 at 5 mg/ml after 24 hrs by agar diffusion test; conditions: ATCC 6633, 24 h, read-out: DIZ
How it was run: (§2)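 Agar diffusion: bacteria grown 24 h at 37 °C on nutrient agar; wells cut in the seeded agar are filled with compound solution in DMSO. Read-out is the diameter of the clear zone around the application point.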

Micrococcus luteus [5] = assay: Antibacterial activity against Micrococcus luteus ATCC 9631 at 1 mg/ml after 24 hrs by agar diffusion test; conditions: ATCC 9631, 24 h, read-out: DIZ; how it was run: as §1
Micrococcus luteus [6] = assay: Antibacterial activity against Sarcina lutea ATCC 9341 at 1 mg/ml after 24 hrs by agar diffusion test; conditions: ATCC 9341, 24 h, read-out: DIZ; how it was run: as §1
Escherichia coli [7] = assay: Antibacterial activity against Escherichia coli ATCC 8739 at 1 mg/ml after 24 hrs by agar diffusion test; conditions: ATCC 8739, 24 h, read-out: DIZ; how it was run: as §1
Bacillus [8] = assay: Antibacterial activity against Bacillus idosus B 241 at 25 mg/ml after 24 hrs by agar diffusion test; conditions: B 241, 24 h, read-out: DIZ; how it was run: as §1
Acinetobacter johnsonii [9] = assay: Antibacterial activity against Acinetobacter johnsonii ATCC 17909 at 5 mg/ml after 24 hrs by agar diffusion test; conditions: ATCC 17909, 24 h, read-out: DIZ; how it was run: as §1
Bacillus cereus [10] = assay: Antibacterial activity against Bacillus cereus ATCC 11778 at 5 mg/ml after 24 hrs by agar diffusion test; conditions: ATCC 11778, 24 h, read-out: DIZ; how it was run: as §1
Acinetobacter johnsonii [11] = assay: Antibacterial activity against Acinetobacter johnsonii ATCC 17909 at 1 mg/ml after 24 hrs by agar diffusion test; conditions: ATCC 17909, 24 h, read-out: DIZ; how it was run: as §1
Acinetobacter johnsonii [12] = assay: Antibacterial activity against Acinetobacter johnsonii ATCC 17909 at 25 mg/ml after 24 hrs by agar diffusion test; conditions: ATCC 17909, 24 h, read-out: DIZ; how it was run: as §1
Bacillus subtilis [13] = assay: Antibacterial activity against Bacillus subtilis ATCC 6633 at 25 mg/ml after 24 hrs by agar diffusion test; conditions: ATCC 6633, 24 h, read-out: DIZ; how it was run: as §1
Escherichia coli [14] = assay: Antibacterial activity against Escherichia coli ATCC 8739 at 5 mg/ml after 24 hrs by agar diffusion test; conditions: ATCC 8739, 24 h, read-out: DIZ; how it was run: as §1
Bacillus [15] = assay: Antibacterial activity against Bacillus idosus B 241 at 1 mg/ml after 24 hrs by agar diffusion test; conditions: B 241, 24 h, read-out: DIZ; how it was run: as §1
Staphylococcus aureus [16] = assay: Antibacterial activity against Staphylococcus aureus NRRL B 313 at 5 mg/ml after 24 hrs by agar diffusion test; conditions: NRRL B 313, 24 h, read-out: DIZ
How it was run: (§3)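 Agar diffusion: bacteria grown 24 h at 37 °C on nutrient agar. Wells in the agar are filled with […] of compound solution in DMSO at various concentrations. The diameter of the clear zone around the application point is measured. Bracketed values give the lowest concentration (mg/ml) that produces a zone >11 mm. A first screen is run at 50 mg/ml.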

Bacillus mycoides [17] = assay: Antibacterial activity against Bacillus mycoides DSMZ 274 at 1 mg/ml after 24 hrs by agar diffusion test; conditions: DSMZ 274, 24 h, read-out: DIZ; how it was run: as §1
Bacillus cereus [18] = assay: Antibacterial activity against Bacillus cereus ATCC 11778 at 25 mg/ml after 24 hrs by agar diffusion test; conditions: ATCC 11778, 24 h, read-out: DIZ; how it was run: as §1
Staphylococcus aureus [19] = assay: Antibacterial activity against Staphylococcus aureus NRRL B 313 at 1 mg/ml after 24 hrs by agar diffusion test; conditions: NRRL B 313, 24 h, read-out: DIZ; how it was run: as §2
Escherichia coli [20] = assay: Antibacterial activity against Escherichia coli ATCC 8739 at 25 mg/ml after 24 hrs by agar diffusion test; conditions: ATCC 8739, 24 h, read-out: DIZ; how it was run: as §1
Bacillus cereus [21] = assay: Antibacterial activity against Bacillus cereus ATCC 11778 at 1 mg/ml after 24 hrs by agar diffusion test; conditions: ATCC 11778, 24 h, read-out: DIZ; how it was run: as §1
Bacillus subtilis [22] = assay: Antibacterial activity against Bacillus subtilis ATCC 6633 at 1 mg/ml after 24 hrs by agar diffusion test; conditions: ATCC 6633, 24 h, read-out: DIZ; how it was run: as §1
Micrococcus luteus [23] = assay: Antibacterial activity against Sarcina lutea ATCC 9341 at 5 mg/ml after 24 hrs by agar diffusion test; conditions: ATCC 9341, 24 h, read-out: DIZ; how it was run: as §3
Micrococcus luteus [24] = assay: Antibacterial activity against Micrococcus luteus ATCC 9631 at 5 mg/ml after 24 hrs by agar diffusion test; conditions: ATCC 9631, 24 h, read-out: DIZ; how it was run: as §1
Priestia megaterium [25] = assay: Antibacterial activity against Bacillus megaterium NRRL 1353895 at 25 mg/ml after 24 hrs by agar diffusion test; conditions: NRRL 1353895, 24 h, read-out: DIZ; how it was run: as §1
Bacillus [26] = assay: Antibacterial activity against Bacillus idosus B 241 at 5 mg/ml after 24 hrs by agar diffusion test; conditions: B 241, 24 h, read-out: DIZ; how it was run: as §1
Micrococcus luteus [27] = assay: Antibacterial activity against Sarcina lutea ATCC 9341 at 25 mg/ml after 24 hrs by agar diffusion test; conditions: ATCC 9341, 24 h, read-out: DIZ; how it was run: as §3
Bacillus mycoides [28] = assay: Antibacterial activity against Bacillus mycoides DSMZ 274 at 5 mg/ml after 24 hrs by agar diffusion test; conditions: DSMZ 274, 24 h, read-out: DIZ; how it was run: as §1
Micrococcus luteus [29] = assay: Antibacterial activity against Micrococcus luteus ATCC 9631 at 25 mg/ml after 24 hrs by agar diffusion test; conditions: ATCC 9631, 24 h, read-out: DIZ; how it was run: as §1
Staphylococcus aureus [30] = assay: Antibacterial activity against Staphylococcus aureus NRRL B 313 at 25 mg/ml after 24 hrs by agar diffusion test; conditions: NRRL B 313, 24 h, read-out: DIZ; how it was run: as §3

CN[C@@H]1[C@H](O[C@H]2[C@H](O[C@H]3[C@H](O)[C@@H](O)[C@H](N=C(N)N)[C@@H](O)[C@@H]3N=C(N)N)O[C@@H](C)[C@]2(O)C=O)O[C@@H](CO)[C@H](O)[C@H]1O [STREPTOMYCIN] gave a zone of inhibition at 1000 µg/mL (Priestia megaterium [1]) of 20 mm, a zone of inhibition at 25000 µg/mL (Bacillus mycoides [2]) of 35 mm and a zone of inhibition at 5000 µg/mL (Priestia megaterium [3]) of 25 mm. The zone of inhibition at 5000 µg/mL (Bacillus subtilis [4]) was 30 mm, the zone of inhibition at 1000 µg/mL (Micrococcus luteus [5]) was 20 mm and the zone of inhibition at 1000 µg/mL (Micrococcus luteus [6]) was 19 mm. For the same molecule, the zone of inhibition at 1000 µg/mL (Escherichia coli [7]) was 23 mm, the zone of inhibition at 25000 µg/mL (Bacillus [8]) was 30 mm and the zone of inhibition at 5000 µg/mL (Acinetobacter johnsonii [9]) was 24 mm. It also gave a zone of inhibition at 5000 µg/mL (Bacillus cereus [10]) of 28 mm, a zone of inhibition at 1000 µg/mL (Acinetobacter johnsonii [11]) of 20 mm and a zone of inhibition at 25000 µg/mL (Acinetobacter johnsonii [12]) of 30 mm. The zone of inhibition at 25000 µg/mL (Bacillus subtilis [13]) was 35 mm, the zone of inhibition at 5000 µg/mL (Escherichia coli [14]) was 26 mm and the zone of inhibition at 1000 µg/mL (Bacillus [15]) was 21 mm. It also gave a zone of inhibition at 5000 µg/mL (Staphylococcus aureus [16]) of 26 mm, a zone of inhibition at 1000 µg/mL (Bacillus mycoides [17]) of 25 mm and a zone of inhibition at 25000 µg/mL (Bacillus cereus [18]) of 30 mm. It also gave a zone of inhibition at 1000 µg/mL (Staphylococcus aureus [19]) of 20 mm, a zone of inhibition at 25000 µg/mL (Escherichia coli [20]) of 35 mm and a zone of inhibition at 1000 µg/mL (Bacillus cereus [21]) of 23 mm. It also gave a zone of inhibition at 1000 µg/mL (Bacillus subtilis [22]) of 25 mm, a zone of inhibition at 5000 µg/mL (Micrococcus luteus [23]) of 22 mm and a zone of inhibition at 5000 µg/mL (Micrococcus luteus [24]) of 25 mm. The zone of inhibition at 25000 µg/mL (Priestia megaterium [25]) was 30 mm, the zone of inhibition at 5000 µg/mL (Bacillus [26]) was 27 mm and the zone of inhibition at 25000 µg/mL (Micrococcus luteus [27]) was 27 mm. For the same molecule, the zone of inhibition at 5000 µg/mL (Bacillus mycoides [28]) was 30 mm, the zone of inhibition at 25000 µg/mL (Micrococcus luteus [29]) was 30 mm and the zone of inhibition at 25000 µg/mL (Staphylococcus aureus [30]) was 32 mm.
